ChEMBL document CHEMBL3352503, “An investigation of in vitro cytotoxicity and apoptotic potential of aromatic diselenides” (Bioorg Med Chem Lett, 2014)
Calls of active or inactive are those of the source. The calls are words filed in the database; no cut-off is given here.

Tests used:
[1] = Cytotoxicity against human HL60 cells after 48 hrs by MTT assay; assay type: functional, cell-based; details: HL-60, 48 h
Method in brief: (§1)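 Cells grown at 37°C, 5% CO2 with 10% heat-inactivated FBS, penicillin, streptomycin and L-glutamine: HL-60 (suspension) in RPMI-1640, PC-3 in MEM. Seeded 6000 cells/well, exposed 48 h to a range of concentrations (DMSO vehicle, final below 1%). MTT (2.5 mg/mL) added for 4 h, formazan dissolved in DMSO, OD at 540 nm (ref. 620 nm); growth vs untreated cells.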

[2] = Cytotoxicity against human OVCAR5 cells after 48 hrs by MTT assay; assay type: functional, cell-based; details: OVCAR-5, 48 h
[3] = Cytotoxicity against human 786-O cells after 48 hrs by MTT assay; assay type: functional, cell-based; details: 786-0, 48 h
HT-29 = experiment: Cytotoxicity against human HT-29 cells after 48 hrs by MTT assay; assay type: functional, cell-based; details: HT-29, 48 h
[4] = Cytotoxicity against human PC3 cells after 48 hrs by MTT assay; assay type: functional, cell-based; details: PC-3, 48 h; method in brief: as §1
HL-60 [5] = experiment: Cytotoxicity against human HL60 cells by MTT assay; assay type: functional, cell-based; details: TDE = time-dependent effect
Method in brief: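 Cells grown in RPMI-1640 with 10% heat-inactivated FBS at 37 °C, 5% CO₂, seeded at 6000 cells/well and exposed to test material for 48 hr. DMSO vehicle kept below 1% final. MTT (2.5 mg/mL) added for 4 hr, formazan dissolved in DMSO, OD read at 540 nm (reference 620 nm). Growth calculated as treated vs untreated absorbance.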

HL-60 [6] = experiment: Induction of apoptosis in human HL60 cells at 10 uM after 24 hrs by propidium iodide staining-based flow cytometry (reference value: 1.49%); assay type: functional
[7] = Cell cycle arrest in human HL60 cells assessed as accumulation at G1 phase at 10 uM after 24 hrs by propidium iodide staining-based flow cytometry (reference value: 50.80%); assay type: functional; details: HL-60
[8] = Cell cycle arrest in human HL60 cells assessed as accumulation at G2 phase at 10 uM after 24 hrs by propidium iodide staining-based flow cytometry (reference value: 2.39%); assay type: functional; details: HL-60
[9] = Cell cycle arrest in human HL60 cells assessed as accumulation at S phase at 10 uM after 24 hrs by propidium iodide staining-based flow cytometry (reference value: 46.82%); assay type: functional; details: HL-60
HL-60 [10] = experiment: Induction of apoptosis in human HL60 cells at 20 uM after 24 hrs by propidium iodide staining-based flow cytometry (reference value: 1.49%); assay type: functional
[11] = Cell cycle arrest in human HL60 cells assessed as accumulation at G1 phase at 20 uM after 24 hrs by propidium iodide staining-based flow cytometry (reference value: 50.80%); assay type: functional; details: HL-60
[12] = Cell cycle arrest in human HL60 cells assessed as accumulation at G2 phase at 20 uM after 24 hrs by propidium iodide staining-based flow cytometry (reference value: 2.39%); assay type: functional; details: HL-60
[13] = Cell cycle arrest in human HL60 cells assessed as accumulation at S phase at 20 uM after 24 hrs by propidium iodide staining-based flow cytometry (reference value: 46.82%); assay type: functional; details: HL-60
HL-60 [14] = experiment: Induction of apoptosis in human HL60 cells at 30 uM after 24 hrs by propidium iodide staining-based flow cytometry (reference value: 1.49%); assay type: functional
[15] = Cell cycle arrest in human HL60 cells assessed as accumulation at G1 phase at 30 uM after 24 hrs by propidium iodide staining-based flow cytometry (reference value: 50.80%); assay type: functional; details: HL-60
[16] = Cell cycle arrest in human HL60 cells assessed as accumulation at G2 phase at 30 uM after 24 hrs by propidium iodide staining-based flow cytometry (reference value: 2.39%); assay type: functional; details: HL-60
[17] = Cell cycle arrest in human HL60 cells assessed as accumulation at S phase at 30 uM after 24 hrs by propidium iodide staining-based flow cytometry (reference value: 46.82%); assay type: functional; details: HL-60
HL-60 [18] = experiment: Induction of apoptosis in human HL60 cells assessed as loss of mitochondrial membrane potential after 24 hrs by Rhodamine-123 staining-based flow cytometric analysis; assay type: functional, cell-based
HL-60 [19] = experiment: Induction of apoptosis in human HL60 cells assessed as loss of mitochondrial membrane potential at 10 uM after 24 hrs by Rhodamine-123 staining-based flow cytometric analysis (reference value: 6%); assay type: functional
HL-60 [20] = experiment: Induction of apoptosis in human HL60 cells assessed as loss of mitochondrial membrane potential at 20 uM after 24 hrs by Rhodamine-123 staining-based flow cytometric analysis (reference value: 6%); assay type: functional
HL-60 [21] = experiment: Induction of apoptosis in human HL60 cells assessed as loss of mitochondrial membrane potential at 30 uM after 24 hrs by Rhodamine-123 staining-based flow cytometric analysis (reference value: 6%); assay type: functional
HL-60 [22] = experiment: Induction of apoptosis in human HL60 cells assessed as chromatin condensation at 20 to 30 uM after 24 hrs by fluorescent microscopy; assay type: functional, cell-based
HL-60 [23] = experiment: Induction of apoptosis in human HL60 cells assessed as membrane blebbing at 20 to 30 uM after 24 hrs by fluorescent microscopy; assay type: functional, cell-based
HL-60 [24] = experiment: Induction of apoptosis in human HL60 cells assessed as nuclear fragmentation at 20 to 30 uM after 24 hrs by fluorescent microscopy; assay type: functional, cell-based

Q: What does the source list for `OCc1ccc([Se][Se]c2ccc(CO)cc2)cc1`?
A: IC50 [1]: 11 µM; IC50 [2]: 24 µM; IC50 [3]: 30 µM; IC50 (HT-29): 27 µM; IC50 [4]: 26 µM

Q: Which results are given for `COc1ccc([Se][Se]c2ccc(OC)cc2)cc1`?
A: IC50 [1]: 12 µM; IC50 [2]: 26 µM; IC50 [3]: 28 µM; IC50 (HT-29): 24 µM; IC50 [4]: 27 µM

Q: Which IC50 [1] does the source give for `Oc1ccccc1[Se][Se]c1ccccc1O` here?
A: The IC50 was 14 µM.

Q: And the IC50 [2]?
A: The IC50 was 21 µM.

Q: What about the IC50 (HT-29) of the same compound?
A: The IC50 was 23 µM.

Q: And the IC50 [4]?
A: Its IC50 is 25 µM.

Q: For `c1ccc([Se][Se]c2ccccc2)cc1`, which IC50 [1] is on record?
A: The IC50 was 32 µM.

Q: And the IC50 [2]?
A: Its IC50 is 38 µM.

Q: What about the IC50 [3] of the same compound?
A: Its IC50 is 38 µM.

Q: And the IC50 (HT-29)?
A: Its IC50 is 31 µM.

Q: And the IC50 [4]?
A: The IC50 was 42 µM.

Q: Which results are given for `c1ccc([Se][Se]c2ccccn2)nc1`?
A: IC50 [1]: 28 µM; IC50 [2]: 27 µM; IC50 [3]: 29 µM; IC50 (HT-29): 30 µM; IC50 [4]: 26 µM

Q: Which IC50 [1] does the source give for `Cc1ccc([Se][Se]c2ccc(C)cc2)cc1` here?
A: The IC50 was 33 µM.

Q: What about the IC50 [2] of the same compound?
A: Its IC50 is 31 µM.

Q: What about the IC50 [3] of the same compound?
A: Its IC50 is 29 µM.

Q: What about the IC50 (HT-29) of the same compound?
A: Its IC50 is 37 µM.

Q: What about the IC50 [4] of the same compound?
A: Its IC50 is 29 µM.

Q: Which IC50 [1] does the source give for `CCc1ccccc1[Se][Se]c1ccccc1CC` here?
A: Its IC50 is 28 µM.

Q: And the IC50 [2]?
A: The IC50 was 38 µM.

Q: And the IC50 [3]?
A: Its IC50 is 42 µM.

Q: And the IC50 (HT-29)?
A: Its IC50 is 56 µM.

Q: And the IC50 [4]?
A: Its IC50 is 43 µM.

Q: With `OCc1ccccc1[Se][Se]c1ccccc1CO` as the compound, how does the IC50 [1] read?
A: Its IC50 is 14 µM.

Q: And the IC50 [2]?
A: The IC50 was 16 µM.

Q: And the IC50 [3]?
A: Its IC50 is 27 µM.

Q: What about the IC50 (HT-29) of the same compound?
A: The IC50 was 25 µM.

Q: What about the IC50 [4] of the same compound?
A: Its IC50 is 28 µM.

Q: With `FC(F)(F)c1cc([Se][Se]c2cc(C(F)(F)F)cc(C(F)(F)F)c2)cc(C(F)(F)F)c1` as the compound, how does the IC50 [1] read?
A: Its IC50 is 8 µM.

Q: What about the IC50 [2] of the same compound?
A: The IC50 was 20 µM.

Q: And the IC50 [3]?
A: The IC50 was 24 µM.

Q: What about the IC50 (HT-29) of the same compound?
A: Its IC50 is 21 µM.

Q: What about the IC50 [4] of the same compound?
A: Its IC50 is 13 µM.

Q: What about the inhibition (HL-60 [5]) of the same compound?
A: The inhibition was “tde”.

Q: And the Activity (HL-60 [6])?
A: The Activity was 2.45%.

Q: And the Activity [7]?
A: Its Activity is 49.7%.

Q: And the Activity [8]?
A: Its Activity is 1.93%.

Q: And the Activity [9]?
A: The Activity was 48.4%.

Q: What about the Activity (HL-60 [10]) of the same compound?
A: Its Activity is 5.65%.

Q: And the Activity [11]?
A: Its Activity is 50.8%.

Q: What about the Activity [12] of the same compound?
A: The Activity was 3.78%.

Q: What about the Activity [13] of the same compound?
A: The Activity was 45.5%.

Q: What about the Activity (HL-60 [14]) of the same compound?
A: The Activity was 23.94%.

Q: What about the Activity [15] of the same compound?
A: Its Activity is 46.1%.

Q: And the Activity [16]?
A: Its Activity is 0%.

Q: What about the Activity [17] of the same compound?
A: The Activity was 53.9%.

Q: And the Activity (HL-60 [18])?
A: Its Activity is “Dose-dependent effect”.

Q: And the Activity (HL-60 [19])?
A: The Activity was 11%.

Q: What about the Activity (HL-60 [20]) of the same compound?
A: Its Activity is 20%.

Q: And the Activity (HL-60 [21])?
A: The Activity was 58%.

Q: And the Activity (HL-60 [22])?
A: The Activity was “Active”.

Q: And the Activity (HL-60 [23])?
A: Its Activity is “Active”.

Q: What about the Activity (HL-60 [24]) of the same compound?
A: The Activity was “Active”.

Q: With `Oc1ccc([Se][Se]c2ccc(O)cc2)cc1` as the compound, how does the IC50 [1] read?
A: The IC50 was 13 µM.

Q: And the IC50 [2]?
A: The IC50 was 27 µM.

Q: What about the IC50 [3] of the same compound?
A: The IC50 was 33 µM.

Q: What about the IC50 (HT-29) of the same compound?
A: Its IC50 is 37 µM.

Q: And the IC50 [4]?
A: The IC50 was 29 µM.

Q: For `Cc1cccc(C)c1[Se][Se]c1c(C)cccc1C`, which IC50 [1] is on record?
A: The IC50 was 27 µM.

Q: What about the IC50 [2] of the same compound?
A: Its IC50 is 39 µM.

Q: And the IC50 [3]?
A: Its IC50 is 40 µM.

Q: What about the IC50 (HT-29) of the same compound?
A: The IC50 was 35 µM.

Q: What about the IC50 [4] of the same compound?
A: The IC50 was 33 µM.

Q: Which IC50 [1] does the source give for `c1ccc2c([Se][Se]c3cccc4ccccc34)cccc2c1` here?
A: The IC50 was 16 µM.

Q: What about the IC50 [2] of the same compound?
A: Its IC50 is 25 µM.

Q: What about the IC50 [3] of the same compound?
A: Its IC50 is 32 µM.

Q: What about the IC50 (HT-29) of the same compound?
A: Its IC50 is 34 µM.

Q: What about the IC50 [4] of the same compound?
A: The IC50 was 40 µM.

Q: With `Cc1cc(C)cc([Se][Se]c2cc(C)cc(C)c2)c1` as the compound, how does the IC50 [1] read?
A: Its IC50 is 23 µM.

Q: And the IC50 [2]?
A: The IC50 was 34 µM.

Q: What about the IC50 [3] of the same compound?
A: Its IC50 is 33 µM.

Q: And the IC50 (HT-29)?
A: The IC50 was 36 µM.

Q: And the IC50 [4]?
A: Its IC50 is 30 µM.
